# Screens from PubChem BioAssay.
# Sampled rows, rich in hits. Any-hit rate of the full collection: about 4.5%.
# OX1R antag-1: antagonists of human orexin 1 receptor | O43613 | CHO/OX1R cells, Fluo-8 calcium fluorescence, orexin A | inhibition, % at 5 µM | 330,000 compounds, 0.43% hits | AID 434989;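 active = inhibition above its plate's threshold, mean inhibition of all tested compounds on the plate plus 3 SD, cut at about 37% in these data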
# OX1R antag-2: antagonists of human orexin 1 receptor (OX1R); 330,000 compounds, 1.8% hits; inhibition, % at 6.6 µM; OX1R-expressing cells, FRET antagonist read-out; O43613; in the data active = inhibition mostly above about 38%, no sharp cut-off; inactive = mostly below about 40%
# GPR7 antag: blocks human GPR7 receptor signaling; 290,000 compounds, 1.1% hits; P48145; inhibition, % at 4.4 µM; GPR7-expressing cells, fluorescence antagonist assay; AID 1861; in the data active = inhibition above about 16%, passing the limit was not always enough;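 note: cells stimulated with the agonist NPW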
# TAAR1 antagonist: human TAAR1 antagonism. inhibition, % at 3 µM. AID 624466. CHO RD-HGA16 TAAR1, Fluo-8 calcium fluorescence, antagonist. 360,000 compounds, 1.5% hits. Q96RJ0;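 active = inhibition above a per-plate cutoff, the mean inhibition of test compounds on that plate plus 3 SD, cut at about 49% in these data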
# Target sequence (Q96RJ0 whole entry, looked up): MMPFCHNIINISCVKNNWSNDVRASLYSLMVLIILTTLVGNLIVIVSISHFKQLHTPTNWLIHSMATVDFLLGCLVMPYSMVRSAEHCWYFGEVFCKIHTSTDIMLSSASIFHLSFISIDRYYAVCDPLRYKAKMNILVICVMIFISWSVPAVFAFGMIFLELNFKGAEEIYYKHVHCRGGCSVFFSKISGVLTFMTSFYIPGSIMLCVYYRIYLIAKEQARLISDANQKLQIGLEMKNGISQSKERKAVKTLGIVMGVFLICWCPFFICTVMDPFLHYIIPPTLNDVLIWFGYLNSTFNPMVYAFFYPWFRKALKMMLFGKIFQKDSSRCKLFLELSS
#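 test system = CHO RD-HGA16 cells bearing hTAAR1 | replication = singlicate | controls = DMSO-only wells and EC80 β-PEA-stimulated wells | reagent = EC80 β-phenethylamine stimulus | read-out basis = percent inhibition of PEA-evoked calcium signal, max/basal emission ratio | schedule = seeding 17-24 h prior, 75-min 37 °C, 30-min RT dye loading | signal = kinetic Fluo-8 calcium fluorescence measurement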
# TAAR1 agonist: human TAAR1 agonism. activation, % at 3 µM. AID 624467. Q96RJ0. 360,000 compounds, 0.99% hits. CHO RD-HGA16 TAAR1, Fluo-8 calcium fluorescence; vehicle wells 0%, saturating PEA agonist 100%;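 active = activation above the mean activation of all test compounds in the run plus 3 SD, cut at about 38% in these data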
#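 Benchmarks: low control DMSO, high control PEA (EC100); System: CHO RD-HGA16 cells carrying human TAAR1 plus Gα16; Detection: Fluo-8 fluorescence, 5 s baseline then 140 s kinetic read; Schedule: 17-24 h plating, Fluo-8 75 min 37 °C, 30 min RT; Read-out basis: % activation from peak over basal fluorescence ratio, DMSO-to-PEA scaled.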
# CHO parental Ca: signal in parental CHO cells, OX1R antagonist counter-screen. parental CHO-K1, ATP-induced calcium, Fluo-8 fluorescence. inhibition, % at 5.6 µM. 330,000 compounds, 0.63% hits;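 active = inhibition above that plate's mean sample inhibition plus 3 SD, cut at about 26% in these data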
#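 Material: Parental CHO cells | Reagent: ATP | Compound dosing: Single nominal dose of 5.6 µM per compound | Detection: Intracellular calcium via Fluo-8 no-wash fluorescent dye | Read-out: % inhibition of ATP-induced calcium mobilization | Benchmarks: Low control ATP plus DMSO, high control DMSO only | Replicates: Singlicate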
# A number is an active result; . = inactive; / = no result given.
SMILES,OX1R antag-1,OX1R antag-2,GPR7 antag,TAAR1 antagonist,TAAR1 agonist,CHO parental Ca
CCCCCc1c(-c2ccccc2)ncn1CCc1ccccc1OC,/,/,/,.,.,/
O=C(CCNS(=O)(=O)c1ccccc1)N1CCN(c2ccccc2F)CC1,.,.,.,.,.,.
O=C(COc1cc2oc(=O)cc(-c3ccccc3)c2cc1Cl)NCCN1CCOCC1,.,49,.,.,.,.
Cn1c(N2CCCCC2)nc2c1c(=O)[nH]c(=O)n2C,.,.,.,.,.,.
C=CCOc1ccc(C[C@H](N)C(=O)NC[C@H]2O[C@@H](n3cc(C)c(=O)[nH]c3=O)C[C@@H]2O)cc1,/,/,/,.,.,/
Cc1ccc(CNC(=O)C2CC(c3ccc(C(F)(F)F)cc3)=NO2)o1 (centres undefined),.,.,/,.,.,62
O=S(c1ccc2ccccc2c1)c1cnns1 (centres undefined),.,.,.,.,54.9,.
C=CC[C@H](CC(=O)N(CCO)Cc1ccccc1)C(=O)N[C@@H](C)COC(=O)[C@@H](CC=C)Cc1ccc(F)cc1,.,.,/,54,.,.
c1ccc(CNc2ncnc3scc(-c4cccs4)c23)nc1,.,.,.,.,.,44
CCCn1c(=N)c(C(=O)NCC2CCCO2)cc2c(=O)n3cccc(C)c3nc21 (centres undefined),.,56.0,.,.,.,.
COc1cccc(CNc2ccc3[nH]c(=O)[nH]c3c2)c1OCc1ccc(F)cc1,/,/,.,50,.,/
NC(CCc1ccccc1)c1csc(Nc2ccc(C(=O)NCCO)cc2)n1 (centres undefined),/,/,/,.,.,/
CCOC(=O)c1ccc(N2CCN(c3ccc(F)cc3)CC2)c(NC(=O)Nc2cccc(OC)c2)c1,.,.,.,58,.,.
O=[n+]1c2c(n([O-])c3ccccc31)CCC2,.,.,.,/,/,.
O=C(Nc1ccncc1)c1cccc(S(=O)(=O)N2CCc3ccccc32)c1,48,48,/,.,.,59
COC(=O)C1=C(C)N(C)C(=NCc2ccccc2C(F)(F)F)NC1c1ccc(Cl)cc1 (centres undefined),/,/,/,.,.,/
COc1cc2c(cc1OC)[C@](C)(c1ccccc1)C[C@@H]2NCC=C(C)C,/,/,/,.,.,/
O=C(NCc1ccccc1)[C@H]1CCCN1C(=O)[C@H]1CCCN1C(=O)c1ccc(F)c(C(F)(F)F)c1,/,/,/,.,.,/
C=CCN1C(c2cccc(C(F)(F)F)c2)=CS/C1=C(\C#N)c1nnc(N2CCOCC2)n1-c1ccccc1,/,/,/,.,.,/
COc1cc(OC)cc(-c2cc(N)n(S(=O)(=O)c3cccc4nsnc34)n2)c1,.,49,.,.,.,.
C=CCNC(=O)COC(=O)c1ccc(Sc2nncn2C)c([N+](=O)[O-])c1,.,73,.,.,.,.
Cc1ccc(C)c(C(O)c2ncc(-c3ccc(F)cc3)[nH]2)c1 (centres undefined),/,/,/,.,.,/
O=C(NCc1ccco1)c1nc2nc(-c3cccs3)cc(C(F)(F)F)n2n1,.,70.5,.,.,.,.
O=C(CCCC1=NS(=O)(=O)c2ccccc2N1)N1CCN(c2ccccc2)CC1,.,.,.,.,.,.
CCCCc1c(-c2ccccc2OC)ncn1Cc1c(Cl)cccc1Cl,/,/,/,.,.,/
SMILES,OX1R antag-1,OX1R antag-2,GPR7 antag,TAAR1 antagonist,TAAR1 agonist,CHO parental Ca
O=C(Nc1nc(-c2cccs2)cs1)c1ccco1,.,.,.,.,.,.
O=[N+]([O-])c1ccc(-c2cnc(SCc3ccccc3Cl)[nH]2)cc1,.,.,.,52.1,.,.
CCN(CC)c1ccc(/C=C/C(=O)c2ccc(Br)cc2)cc1,99.2,.,.,80.7,137.8,90.5
O=C(c1ccc([N+](=O)[O-])cc1)N1CCN(C(=O)c2cccs2)CC1,.,49.7,.,.,.,.
Cc1ccc(C)c(C(O)c2ncc(-c3ccccc3Cl)[nH]2)c1 (centres undefined),/,/,/,.,.,/
Cc1ccc2c(c1)CCCN2S(=O)(=O)c1cccc(C(=O)Nc2ccccc2C(=O)O)c1,.,58,.,.,.,.
CCOC(=O)Cn1c(-c2ccccc2)nc2ccccc2c1=O,.,75,.,.,.,.
O=C(NCc1cccs1)C(NS(=O)(=O)c1cccc2nsnc12)c1ccccc1 (centres undefined),.,49,.,.,.,.
CCc1ccc(OCC(=O)c2c(O)c3ccccc3oc2=O)cc1,.,.,.,.,.,.
COC(=O)C1=C(C)N(CC(C)C)C(=S)NC1c1ccc(-c2ccccc2)cc1 (centres undefined),/,/,/,.,.,/
O=C(CSCc1cccc(Br)c1)N=Nc1c(O)[nH]c2ccccc12,.,51,.,.,.,.
Cc1cccc(/C=C/c2onc(C)c2[N+](=O)[O-])n1,.,65.3,/,.,.,.
CC(C)CC1NC(=O)c2ccc(Cl)cc2-n2c1nc1ccc(Cl)cc1c2=O (centres undefined),.,.,/,.,.,.
COC(=O)C1=C(C)N(C)C(=NCc2ccc(C(F)(F)F)cc2)NC1c1cccc(Cl)c1 (centres undefined),/,/,/,.,.,/
CCCCCCCCN1C(=O)[C@H](CC(=O)NCCCCc2ccccc2)C[C@@]2(C(=O)OCC)CCCC=C12,/,/,/,.,.,/
CC(C)(C)S(=O)N1Cc2cc(C(=O)NCC(F)(F)F)nc(-c3cccc(-c4cccc(F)c4)c3)c2[C@@H]1CCO (some centres undefined),/,/,/,51,.,/
Cc1cccc(C)c1-n1nnnc1C(c1ccnc2ccccc12)N1CCN(C(=O)OC(C)(C)C)CC1 (centres undefined),/,/,/,.,.,/
O=S1(=O)N[C@H](c2ccccc2)COc2cc(Br)ccc21,/,/,/,.,.,/
O=C(Cc1cccs1)N=Nc1c(O)[nH]c2ccc(Br)cc12,.,.,.,.,.,.
CCOC(=O)c1cccc(NC(=O)CCS(=O)(=O)c2ccc(Br)s2)c1,.,45.7,.,.,.,.
COc1cc(NC(=O)c2ccco2)c(C(=O)OCC(=O)c2c[nH]c3ccccc23)cc1OC,.,.,.,62.5,.,.
